An excerpt weighted towards active compounds, which were near 1.8% of everything screened.
HKDC1 inh – HKDC1 hexokinase inhibitors, primary screen, biochemical, fluorescence, uHTS; Q2TB90; recombinant HKDC1, G6PDH/diaphorase resazurin coupled fluorescence; inhibition, % at 20 µM; 0.16% of 340,000 active; AID 493160, 2011;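 active means inhibition above about 35% when tested at 20 µM, limit read from the data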;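 further: plate controls were DMSO wells with enzyme for no effect and DMSO wells lacking enzyme for full effect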
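Material: recombinant HKDC1 hexokinase; Amount: HKDC1 at 5 µg/mL; Medium: Tris pH 8.0 buffer with MgCl2, Tween-20, BSA, BME; Schedule: 90 min reaction incubation at room temperature, dark; Technique: coupled resazurin fluorescence, excitation 525 nm, emission 613 nm.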
HDAC3 inh – HDAC3 deacetylase inhibitors, primary screen, biochemical, fluorescence, cell-free homogeneous | Histone deacetylase 3 (Homo sapiens), O15379 | recombinant HDAC3, fluorogenic peptide/trypsin coupled | inhibition, % at 8.3 µM | 0.15% of 320,000 active; in the data active means inhibition above about 26%, passing the limit was not always enough
Target sequence (O15379 whole entry, looked up): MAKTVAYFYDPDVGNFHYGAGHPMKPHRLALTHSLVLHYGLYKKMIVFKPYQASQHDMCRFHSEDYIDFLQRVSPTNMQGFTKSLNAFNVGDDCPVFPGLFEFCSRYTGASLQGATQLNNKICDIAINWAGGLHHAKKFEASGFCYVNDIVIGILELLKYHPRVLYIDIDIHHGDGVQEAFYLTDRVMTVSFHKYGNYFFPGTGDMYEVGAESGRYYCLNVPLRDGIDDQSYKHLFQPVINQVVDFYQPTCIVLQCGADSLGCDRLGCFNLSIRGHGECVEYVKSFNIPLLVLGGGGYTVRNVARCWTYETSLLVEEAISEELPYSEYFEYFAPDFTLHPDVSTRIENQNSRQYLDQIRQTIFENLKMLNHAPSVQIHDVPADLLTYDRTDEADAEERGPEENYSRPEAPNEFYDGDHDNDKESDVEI
Bfl-1 A1 inh – caspase 3/7 activation in MEF A1-2A-BIM cells, primary screen, A1 inhibitor project, cell-based, luminescence, HTS; caspase activation, % (no concentration beside the values); AID 2462, 2010; Caspase-Glo 3/7 luminescence, 3 h; percent of clofoctol response, vehicle zero; 0.066% of 330,000 active;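 active means over half of replicate activation scores above 10%, or exactly half above 10 with the replicate mean above 10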
ATG4B inh – ATG4B protease inhibitors, primary screen, biochemical, fluorescence, uHTS | inhibition, % at 8.33 µM | Cysteine protease ATG4B (Homo sapiens), Q9Y4P1 | 0.51% of 340,000 active | ATG4B cleavage of LC3-PLA2, NBD-HPC fluorescence, 1 h; in the data active means inhibition above about 40%
AI-2 QS mod – Vibrio harveyi AI-2 quorum sensing modulators, primary screen, JMH597 strain, luminescence/OD600 ratio; activity change, % at 7.5 µM; Vibrio harveyi JMH597 AI-2 luminescence/OD600 ratio, 9 h; hits give low values; strain lacks LuxN and CqsS sensors; 0 = neutral-control median; 0.4% of 300,000 active; in the data active means activity change below about -75%, passing the limit was not always enough;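 further: luminescence divided by OD600 gain over 9 h not by final OD600 alone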
LANA-H2A inh – blockers of LANA interaction with H2A/H2B – biochemical, FP readout, HTS, primary screen. Protein LANA1 (Human herpesvirus 8 type P (isolate GK18)), Q9QR71. cell-free LANA-H2A/H2B peptide, fluorescence polarization. inhibition, % (test concentration not listed). 0.6% of 320,000 active. AID 2629, 2010; in the data active means inhibition mostly above about 10%, no sharp cut-off; inactive means mostly below about 6.7%
ATG4B confirm – ATG4B protease inhibitors, retest, confirmation, biochemical, fluorescence, single concentration. shares compounds with ATG4B inh. ATG4B protease fluorescent substrate cleavage assay. inhibition, % at 8.33 µM. 92% of 320 active; in the data active means inhibition above about 39%
PLA2 ctr – PLA2 enzyme inhibition, counter-screen for ATG4B inhibitor project, biochemical, single concentration, uHTS hits; shares compounds with ATG4B inh; purified PLA2, NBD-C6-HPC fluorescence, 45 min; inhibition, % at 8.33 µM; 66% of 1,600 active; in the data active means inhibition above about 50%
Active calls of the source: *.

For O=[N+]([O-])c1ccccc1S(=O)(=O)Nc1ccc2c(c1)OCCO2 the results were HKDC1 inh 2, HDAC3 inh 4, Bfl-1 A1 inh 1, ATG4B inh 3, AI-2 QS mod 11 and LANA-H2A inh 0.
For C=CCn1cccc(C(=O)Nc2ccc(C)c(C)c2)c1=O the results were HKDC1 inh 0, HDAC3 inh 9, Bfl-1 A1 inh -2, ATG4B inh -7, AI-2 QS mod -1 and LANA-H2A inh 0.
Screening O=C(NNc1cc(C(F)(F)F)nc2ccccc12)Nc1cccc(Cl)c1 returned HKDC1 inh 2, HDAC3 inh 10, Bfl-1 A1 inh 1, ATG4B inh 85*, AI-2 QS mod 14, LANA-H2A inh -1 and PLA2 ctr 85*.
`Cc1ccc(S(=O)(=O)C2C(=O)N(C)C3(C)CC2c2ccccc2O3)cc1` (stereo not given) gave HKDC1 inh 2, HDAC3 inh -1, Bfl-1 A1 inh 0, ATG4B inh 66*, AI-2 QS mod 21, LANA-H2A inh 2 and PLA2 ctr 74*.
`CCc1ccccc1NC(=O)c1ccc(NCCc2ccccc2)c([N+](=O)[O-])c1` gave HKDC1 inh 9, HDAC3 inh 9, Bfl-1 A1 inh -1, ATG4B inh 42*, AI-2 QS mod 2, LANA-H2A inh -1 and PLA2 ctr 35.
Screening COc1cccc(-c2nc(SCC(=O)Nc3nc(-c4ccccc4)c(C)s3)[nH]c(=O)c2C#N)c1 returned HKDC1 inh 6, HDAC3 inh 7, Bfl-1 A1 inh 0, ATG4B inh 42*, AI-2 QS mod 22, LANA-H2A inh 7, ATG4B confirm 75* and PLA2 ctr 38.
CNC(=O)c1cc(NC(=O)N(CCC#N)CCN(C(=O)NC(Cc2ccccc2)C(=O)NC(CC(C)C)C(=O)NC)c2ccccc2)ccc1OC (stereo not given) was read as HKDC1 inh -1 and ATG4B inh -4.
Screening FC(F)Oc1ccc(NC(=S)NC2CCSc3ccccc32)cc1 (stereo not given) returned HKDC1 inh 1, HDAC3 inh 2, Bfl-1 A1 inh -2, ATG4B inh 59*, AI-2 QS mod 7, LANA-H2A inh -1 and PLA2 ctr 57*.
`Oc1cccc(/C=N/N2CCN(C3c4ccccc4-c4ccccc43)CC2)c1` gave HKDC1 inh -2, HDAC3 inh 9, Bfl-1 A1 inh 0, ATG4B inh 4, AI-2 QS mod 22 and LANA-H2A inh 0.
`O=C(CN1C(=O)NC(c2ccccc2)(c2ccccc2)C1=O)Nc1ccc2[nH]c(=O)[nH]c2c1` gave HKDC1 inh 3, HDAC3 inh -1, Bfl-1 A1 inh 0, ATG4B inh -11, AI-2 QS mod 27 and LANA-H2A inh 1.
For CCn1cc(C(=O)OCC(=O)c2cc(C)n(-c3ccccc3)c2C)c(=O)c2ccc(C)nc21 the results were HKDC1 inh -3, HDAC3 inh 3, Bfl-1 A1 inh 2, ATG4B inh 66*, AI-2 QS mod -14, LANA-H2A inh 2 and PLA2 ctr 68*.
`O=c1ccn([C@@H]2O[C@H](CNS(=O)(=O)c3csc(-c4ccno4)c3)[C@@H](O)[C@H]2O)c(=O)[nH]1` gave HKDC1 inh -2 and ATG4B inh -6.
